Laboratory results: ChEMBL document CHEMBL4422685, “Design, synthesis and evaluation of a series of 5-methoxy-2,3-naphthalimide derivatives as AcrB inhibitors for the reversal of bacterial resistance” (Bioorg Med Chem Lett, 2019)
Activity calls are given as the source filed them. The rule behind the calls is not given here.

Tests used:
[1] = molecular target: T1, Multidrug efflux pump subunit AcrB (Escherichia coli (strain K12)) (UniProt P31224); assay: Inhibition of AcrB in wild-type drug-resistant Escherichia coli BW2113 assessed as potentiation of chloramphenicol-induced antimicrobial activity by measuring chloramphenicol MIC at 16 ug/ml by checkerboard titration method (Rvb =16 ug/ml)
T1 sequence (whole entry): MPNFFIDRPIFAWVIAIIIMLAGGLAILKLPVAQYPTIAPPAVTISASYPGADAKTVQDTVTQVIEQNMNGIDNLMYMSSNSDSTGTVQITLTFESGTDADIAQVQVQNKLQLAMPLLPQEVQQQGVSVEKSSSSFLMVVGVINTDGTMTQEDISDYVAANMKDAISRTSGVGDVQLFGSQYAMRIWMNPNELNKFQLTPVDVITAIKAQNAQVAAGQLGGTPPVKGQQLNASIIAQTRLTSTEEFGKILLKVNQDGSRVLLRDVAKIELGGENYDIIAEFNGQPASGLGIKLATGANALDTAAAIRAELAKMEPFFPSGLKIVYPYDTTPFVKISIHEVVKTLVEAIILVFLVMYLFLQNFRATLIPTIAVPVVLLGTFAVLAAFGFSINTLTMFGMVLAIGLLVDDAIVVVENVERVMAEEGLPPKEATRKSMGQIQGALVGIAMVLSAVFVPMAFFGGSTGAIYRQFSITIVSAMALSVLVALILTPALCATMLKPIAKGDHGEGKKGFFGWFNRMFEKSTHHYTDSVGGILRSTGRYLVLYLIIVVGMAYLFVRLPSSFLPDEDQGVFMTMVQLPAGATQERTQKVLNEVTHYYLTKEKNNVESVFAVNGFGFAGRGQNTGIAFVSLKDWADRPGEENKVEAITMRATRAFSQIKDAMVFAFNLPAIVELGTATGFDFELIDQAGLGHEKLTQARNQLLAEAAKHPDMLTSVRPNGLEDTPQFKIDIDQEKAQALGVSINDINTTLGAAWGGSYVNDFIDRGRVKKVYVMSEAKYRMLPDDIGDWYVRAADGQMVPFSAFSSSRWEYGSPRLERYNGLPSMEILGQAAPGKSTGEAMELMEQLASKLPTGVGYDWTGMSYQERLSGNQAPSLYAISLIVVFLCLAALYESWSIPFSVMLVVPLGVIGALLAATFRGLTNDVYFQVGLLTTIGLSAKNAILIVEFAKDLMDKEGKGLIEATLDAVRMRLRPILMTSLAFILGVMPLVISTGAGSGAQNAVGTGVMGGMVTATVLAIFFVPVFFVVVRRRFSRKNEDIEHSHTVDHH

Escherichia coli [2] = assay: Induction of Escherichia coli outer membrane permeabilization assessed as increase in nitrocefin hydrolysis at 128 ug/ml by spectroscopic method; format: organism-based
[3] = molecular target: T1, Multidrug efflux pump subunit AcrB (Escherichia coli (strain K12)); assay: Inhibition of AcrB in wild-type drug-resistant Escherichia coli […] assessed as potentiation of tetraphenyl phosphonium chloride-induced antimicrobial activity by measuring tetraphenyl phosphonium chloride MIC at 8 ug/ml by checkerboard titration method (reference value: 1024 ug/ml)
[4] = molecular target: T1, Multidrug efflux pump subunit AcrB (Escherichia coli (strain K12)); assay: Inhibition of AcrB in wild-type drug-resistant Escherichia coli […] assessed as potentiation of erythromycin-induced antimicrobial activity by measuring erythromycin MIC at 32 ug/ml by checkerboard titration method (reference value: 64 ug/ml)
[5] = molecular target: T1, Multidrug efflux pump subunit AcrB (Escherichia coli (strain K12)); assay: Inhibition of AcrB in wild-type drug-resistant Escherichia coli […] assessed as potentiation of tetraphenyl phosphonium chloride-induced antimicrobial activity by measuring tetraphenyl phosphonium chloride MIC at 64 ug/ml by checkerboard titration method (reference value: 1024 ug/ml)
Escherichia coli [6] = assay: Toxicity against wild-type drug-resistant Escherichia coli […] at 128 ug/ml; format: organism-based; details: in vivo
In short: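 MIC determination against wild-type resistant E. coli BW25113 and an isogenic acrB-deleted strain; highest concentration tested 128 mg/L.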

[7] = molecular target: T1, Multidrug efflux pump subunit AcrB (Escherichia coli (strain K12)); assay: Inhibition of AcrB in wild-type drug-resistant Escherichia coli […] assessed as potentiation of levofloxacin-induced antimicrobial activity by measuring levofloxacin MIC at 64 ug/ml by checkerboard titration method (reference value: 0.063 ug/ml)
[8] = molecular target: T1, Multidrug efflux pump subunit AcrB (Escherichia coli (strain K12)); assay: Inhibition of AcrB in wild-type drug-resistant Escherichia coli […] assessed as reduction in glucose-induced nile red efflux at 100 to 200 uM by fluorescence assay
In short: (§1)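 E. coli cells (wild-type resistant with active pump, acrB-deleted, or wild-type plus compound) preloaded with Nile Red before fluorescence recording. Efflux triggered at 100 s by adding 0.2% glucose. Fluorescence traces followed; experiments with different cell batches on three different days.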

[9] = molecular target: T1, Multidrug efflux pump subunit AcrB (Escherichia coli (strain K12)); assay: Inhibition of AcrB in wild-type drug-resistant Escherichia coli […] assessed as reduction in glucose-induced nile red efflux at 100 uM by fluorescence assay; in short: as §1
[10] = molecular target: T1, Multidrug efflux pump subunit AcrB (Escherichia coli (strain K12)); assay: Inhibition of AcrB in wild-type drug-resistant Escherichia coli […] assessed as potentiation of levofloxacin-induced antimicrobial activity by fold reduction in levofloxacin MIC at 16 to 32 ug/ml by checkerboard titration method relative to levofloxacin alone
HeLa = assay: Cytotoxicity against human HeLa cells after 48 hrs by MTT assay; format: cell-based
In short: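 MTT-based viability assay on human cervical cancer HeLa cells, 48 h exposure; IC50 derived.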

[11] = molecular target: T1, Multidrug efflux pump subunit AcrB (Escherichia coli (strain K12)); assay: Inhibition of AcrB in wild-type drug-resistant Escherichia coli […] assessed as reduction in glucose-induced nile red efflux at 50 uM by fluorescence assay; in short: as §1
Escherichia coli [12] = assay: Disruption of Escherichia coli inner membrane integrity at 8 ug/ml after 10 mins by DiOC2(3) probe based fluorescence assay; format: ADME, organism-based; details: in vivo
In short: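 Bacterial suspensions pre-exposed to compound for 10 min, then DiOC2(3) added and fluorescence followed to plateau. Cells re-energized with 0.5% glucose; membrane potential (inside negative) read as fluorescence rise to plateau, then collapsed with the proton ionophore CCCP. Untreated cells run alongside.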

Escherichia coli [13] = assay: Induction of Escherichia coli outer membrane permeabilization assessed as increase in nitrocefin hydrolysis at 8 ug/ml by spectroscopic method; format: organism-based
[14] = molecular target: T1, Multidrug efflux pump subunit AcrB (Escherichia coli (strain K12)); assay: Inhibition of AcrB in wild-type drug-resistant Escherichia coli […] assessed as reduction in glucose-induced nile red efflux at 200 uM by fluorescence assay; in short: as §1
[15] = molecular target: T1, Multidrug efflux pump subunit AcrB (Escherichia coli (strain K12)); assay: Inhibition of AcrB in wild-type drug-resistant Escherichia coli […] assessed as reduction in glucose-induced nile red efflux at 500 uM by fluorescence assay; in short: as §1
Escherichia coli [16] = assay: Induction of Escherichia coli outer membrane permeabilization assessed as increase in nitrocefin hydrolysis at 32 ug/ml by spectroscopic method; format: organism-based

| SMILES | MIC [1] [µg/mL] | Activity (Escherichia coli [2]) | MIC [3] [µg/mL] | MIC [4] [µg/mL] | MIC [5] [µg/mL] | Activity (Escherichia coli [6]) | MIC [7] [µg/mL] | inhibition [8] | inhibition [9] | fold change (FC) [10] | IC50 (HeLa) [µg/mL] | inhibition [11] | Activity (Escherichia coli [12]) | Activity (Escherichia coli [13]) | inhibition [14] | inhibition [15] [%] | Activity (Escherichia coli [16]) |
| --- | --- | --- | --- | --- | --- | --- | --- | --- | --- | --- | --- | --- | --- | --- | --- | --- | --- |
| COc1cccc2cc3c(cc12)C(=O)N(C1CCCC1)C3=O | 16 | Non-Toxic | 1020 | 32 | 1020 | Non-Toxic | 0.063 | inactive | – | – | – | – | – | – | – | – | – |
| COc1ccccc1CN1C(=O)c2cc3cccc(OC)c3cc2C1=O | 16 | Non-Toxic | 1020 | 64 | 1020 | Non-Toxic | 0.0019 | – | Active | 16 | > 64 | – | – | – | – | – | – |
| CCc1ccccc1N1C(=O)c2cc3cccc(OC)c3cc2C1=O | 16 | Non-Toxic | 1020 | 64 | 1020 | Non-Toxic | 0.0313 | – | – | – | > 64 | Active | – | – | – | – | – |
| COc1cccc2cc3c(cc12)C(=O)N(c1ccccc1Cl)C3=O | 16 | Non-Toxic | 1020 | 64 | 1020 | Non-Toxic | 0.063 | – | – | – | – | Active | – | – | – | – | – |
| COc1cccc2cc3c(cc12)C(=O)N(Cc1ccccc1)C3=O | 16 | Non-Toxic | 1020 | 32 | 1020 | Non-Toxic | 0.063 | – | Active | – | – | – | – | – | – | – | – |
| COc1ccc(CN2C(=O)c3cc4cccc(OC)c4cc3C2=O)cc1 | 16 | – | 1020 | 32 | 1020 | Non-Toxic | 0.063 | – | Active | – | – | – | Non-Toxic | Non-Toxic | – | – | – |
| COc1cccc2cc3c(cc12)C(=O)N(C(C)C)C3=O | 8 | Non-Toxic | 1020 | 32 | 1020 | Non-Toxic | 0.0313 | – | – | – | – | – | – | – | Active | 100 | – |
| CCCCCN1C(=O)c2cc3cccc(OC)c3cc2C1=O | 16 | Non-Toxic | 1020 | 32 | 1020 | Non-Toxic | 0.0313 | – | Active | – | > 64 | – | – | – | – | – | – |
| CCCCCCN1C(=O)c2cc3cccc(OC)c3cc2C1=O | 16 | Non-Toxic | 1020 | 32 | 512 | Non-Toxic | 0.063 | – | – | – | – | 100% | – | – | – | – | – |
| COc1cccc2cc3c(cc12)C(=O)N(C)C3=O | 16 | – | 1020 | 64 | 1020 | Non-Toxic | 0.0313 | – | – | – | – | – | – | – | Active | 100 | Non-Toxic |
